Tests used:
Coxsackievirus B3 = experiment: Antiviral activity against Coxsackievirus B3 infected in African green monkey Vero cells assessed as inhibition of virus-induced cytopathic effect; format: functional; conditions: Enterovirus B
In short: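 Vero monolayers were infected with Cox B3 at 100 TCID50 and allowed 2 h adsorption at 37 °C. They were then washed with PBS and kept at 37 °C in MEM with 2% FBS, with or without graded concentrations of test compounds. Read-out was CPE.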

[1] = Selectivity index, ratio of TC50 for African green monkey Vero cells to IC50 for Herpes simplex virus-1 F VR 733 infected in African green monkey Vero cells; format: toxicity; conditions: read-out: Selectivity Index
In short: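 Vero cells (2.5 × 10^4/well) seeded 24 h, medium removed, infected with HSV-1 at 100 TCID50 for 2 h, then graded compound concentrations added until control CPE reached 4+. IC50 = minimal concentration inhibiting 50% CPE (Reed and Muench); triplicate, at least three separate experiments. […] SI = TC50/IC50.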

[2] = Cytotoxicity against MDCK cells assessed as growth inhibition after 48 hrs; format: cell-based, Canis lupus familiaris; conditions: dog, read-out: TC50
In short: (§1)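 Vero or MDCK cells (2.5 × 10^4/well) were seeded for 24 h, then exposed to graded compound concentrations. After 48 h at 37 °C and 5% CO2, cytotoxicity was scored by CPE. TC50 was calculated by Reed and Muench analysis.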

[3] = Cytotoxicity against African green monkey Vero cells assessed as growth inhibition after 48 hrs; format: cell-based; conditions: chlorocebus sabaeus, read-out: TC50; in short: as §1
Influenza A virus = experiment: Antiviral activity against Influenza A virus A/95-359 infected in MDCK cells assessed as inhibition of virus-induced cytopathic effect; format: functional, cell-based; conditions: A/95-359, MDCK
In short: (§2)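 MDCK cells (2.5 × 10^4/well) seeded 24 h, PBS-washed, infected with influenza A/95-359 at 100 TCID50 for 2 h, then exposed to graded compound concentrations until control CPE reached 4+. IC50 = minimal concentration inhibiting 50% of CPE (Reed and Muench); triplicate, at least three separate experiments. […] SI = TC50/IC50.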

Human alphaherpesvirus 1 = experiment: Antiviral activity against Herpes simplex virus-1 F VR 733 infected in African green monkey Vero cells assessed as inhibition of virus-induced cytopathic effect; format: functional; conditions: Human alphaherpesvirus 1, Strain F ATCC VR 733, Vero
In short: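 Vero cells (2.5 × 10^4/well) were seeded for 24 h, then the medium was removed. Cells were infected with HSV-1 at 100 TCID50 for 2 h, then given graded compound concentrations. Incubation continued until control CPE reached 4+. Runs were in triplicate, repeated at least three times. IC50 is the minimal concentration inhibiting 50% of CPE, by Reed and Muench.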

[4] = Selectivity index, ratio of TC50 for African green monkey Vero cells to IC50 for Coxsackievirus B3 infected in African green monkey Vero cells; format: toxicity; conditions: read-out: Selectivity Index
In short: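 Vero monolayers infected with 100 TCID50 Coxsackie B3 virus, 2 h adsorption at 37 °C, PBS-washed, then held in MEM plus 2% FBS at 37 °C with graded compound concentrations. […] SI = TC50/IC50.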

[5] = Selectivity index, ratio of TC50 for MDCK cells to IC50 for Influenza A virus (A/95-359) infected in MDCK cells; format: toxicity, cell-based; conditions: dog, read-out: Selectivity Index; in short: as §2

SMILES: C[C@H](CC[C@H](O)C(C)(C)O)[C@H]1CC[C@@]2(C(=O)O)[C@@H]3CCC4=C(CC[C@@H](O)C4(C)C)C[C@H]3CC[C@]12C
- IC50 (Coxsackievirus B3): 4.8 µM
- selectivity ratio [1]: 5.2
- CC50 at 48 h [2]: 19.3 µM
- CC50 at 48 h [3]: 48.1 to 57.7 µM
- IC50 (Influenza A virus): 4.8 µM
- IC50 (Human alphaherpesvirus 1): 11.1 µM
- selectivity ratio [4]: 10
- selectivity ratio [5]: 4

SMILES: CC(=O)OC[C@H]1O[C@@H](O[C@@H]2CCC3=C(CC[C@@H]4[C@H](CC[C@]5(C)[C@@H]([C@H](C)CC[C@H](O)C(C)(C)O)CC[C@@]45C(=O)O)C3)C2(C)C)[C@H](O)[C@@H](O)[C@@H]1O
- IC50 (Coxsackievirus B3): ≥ 33.3 µM
- CC50 at 48 h [2]: 48.1 µM
- IC50 (Influenza A virus): > 11.1 µM
- IC50 (Human alphaherpesvirus 1): ≥ 33.3 µM

SMILES: CC(=O)OC[C@H]1O[C@@H](O[C@@H]2CC[C@]3(C)C4=C(CC[C@H]3C2(C)C)[C@]2(C(=O)O)CC[C@H]([C@H](C)CC[C@H](O[C@@H]3OC[C@H](O)[C@H](O)[C@H]3O)C(C)(C)O)[C@@]2(C)CC4)[C@H](O)[C@@H](O)[C@@H]1O
- IC50 (Coxsackievirus B3): ≥ 33.3 µM
- selectivity ratio [1]: > 7
- CC50 at 48 h [2]: 57.7 µM
- CC50 at 48 h [3]: > 100 µM
- IC50 (Influenza A virus): 33.3 µM
- IC50 (Human alphaherpesvirus 1): 14.3 µM
- selectivity ratio [5]: 1.7

SMILES: C[C@H](CC[C@H](O[C@@H]1O[C@H](CO)[C@@H](O)[C@H](O)[C@H]1O)C(C)(C)O)[C@H]1CC[C@@]2(C(=O)O)[C@@H]3CC[C@@H]4C(=CC[C@@H](O[C@@H]5O[C@H](CO)[C@@H](O)[C@H](O)[C@H]5O)C4(C)C)C[C@H]3CC[C@]12C
- IC50 (Coxsackievirus B3): ≥ 33.3 µM
- CC50 at 48 h [2]: > 100 µM
- IC50 (Influenza A virus): 33.3 µM
- IC50 (Human alphaherpesvirus 1): ≥ 33.3 µM
- selectivity ratio [5]: > 3

SMILES: CC(=O)OC[C@H]1O[C@@H](O[C@@H]2CC=C3C[C@H]4CC[C@]5(C)[C@@H]([C@H](C)CC[C@H](O[C@@H]6OC[C@H](O)[C@H](O)[C@H]6O)C(C)(C)O)CC[C@@]5(C(=O)O)[C@@H]4CC[C@H]3C2(C)C)[C@H](O)[C@@H](O)[C@@H]1O
- IC50 (Coxsackievirus B3): ≥ 33.3 µM
- selectivity ratio [1]: > 5.2
- CC50 at 48 h [3]: > 100 µM
- IC50 (Influenza A virus): > 33.3 µM
- IC50 (Human alphaherpesvirus 1): 19.3 µM

SMILES: C[C@H](CC[C@H](O)C(C)(C)O)[C@H]1CC[C@@]2(C(=O)O)[C@@H]3CCC4=C(CC[C@@H](O[C@@H]5O[C@H](CO)[C@@H](O)[C@H](O)[C@H]5O)C4(C)C)C[C@H]3CC[C@]12C
- IC50 (Coxsackievirus B3): ≥ 33.3 µM
- CC50 at 48 h [2]: 100 µM
- IC50 (Influenza A virus): 33.3 µM
- IC50 (Human alphaherpesvirus 1): ≥ 33.3 µM
- selectivity ratio [5]: 3

SMILES: C[C@H](CCC(=O)C(C)(C)O)[C@H]1CC[C@@]2(C(=O)O)[C@@H]3CCC4=C(CC[C@@H](O)C4(C)C)C[C@H]3CC[C@]12C
- IC50 (Coxsackievirus B3): 2.1 µM
- selectivity ratio [1]: 4.3
- CC50 at 48 h [2]: 6.4 µM
- CC50 at 48 h [3]: 16 µM
- IC50 (Influenza A virus): 2.1 µM
- IC50 (Human alphaherpesvirus 1): 3.7 µM
- selectivity ratio [4]: 7.6
- selectivity ratio [5]: 3

SMILES: C[C@H](CC[C@H](O)C(C)(C)O)[C@H]1CC[C@@]2(C(=O)O)[C@@H]3CC[C@@H]4C(=CC[C@@H](O)C4(C)C)C[C@H]3CC[C@]12C
- IC50 (Coxsackievirus B3): ≥ 33.3 µM
- CC50 at 48 h [2]: > 100 µM
- IC50 (Influenza A virus): 25.9 µM
- IC50 (Human alphaherpesvirus 1): ≥ 33.3 µM
- selectivity ratio [5]: > 3.9

SMILES: C[C@H](CCC(=O)C(C)(C)O)[C@H]1CC[C@@]2(C(=O)O)[C@@H]3CCC4=C(CC[C@@H](O[C@@H]5O[C@H](CO)[C@@H](O)[C@H](O)[C@H]5O)C4(C)C)C[C@H]3CC[C@]12C
- IC50 (Coxsackievirus B3): 11.1 µM
- selectivity ratio [1]: 2.1
- CC50 at 48 h [2]: 33.3 µM
- CC50 at 48 h [3]: 23.1 µM
- IC50 (Influenza A virus): > 11.1 µM
- IC50 (Human alphaherpesvirus 1): 11.1 µM
- selectivity ratio [4]: 2.1

SMILES: C[C@H](CC[C@H](O[C@@H]1O[C@H](CO)[C@@H](O)[C@H](O)[C@H]1O)C(C)(C)O)[C@H]1CC[C@@]2(C(=O)O)C3=C(CC[C@]12C)[C@@]1(C)CC[C@@H](O)C(C)(C)[C@@H]1CC3
- IC50 (Coxsackievirus B3): ≥ 33.3 µM
- selectivity ratio [1]: 2.5
- CC50 at 48 h [3]: 57.7 µM
- IC50 (Influenza A virus): > 33.3 µM
- IC50 (Human alphaherpesvirus 1): 23.1 µM

SMILES: C[C@H](CC[C@H](O)C(C)(C)O)[C@H]1CC[C@@]2(C(=O)O)C3=C(CC[C@]12C)[C@@]1(C)CC[C@@H](O)C(C)(C)[C@@H]1CC3
- IC50 (Coxsackievirus B3): 4.8 µM
- selectivity ratio [1]: 7.6
- CC50 at 48 h [2]: 16 µM
- CC50 at 48 h [3]: 16 to 19.3 µM
- IC50 (Influenza A virus): 3.7 µM
- IC50 (Human alphaherpesvirus 1): 2.1 µM
- selectivity ratio [4]: 4
- selectivity ratio [5]: 4.3

SMILES: CC(=O)OC[C@H]1O[C@@H](O[C@@H]2CC[C@]3(C)C4=C(CC[C@H]3C2(C)C)[C@]2(C(=O)O)CC[C@H]([C@H](C)CC[C@H](O)C(C)(C)O)[C@@]2(C)CC4)[C@H](O)[C@@H](O)[C@@H]1O
- IC50 (Coxsackievirus B3): 11.1 µM
- selectivity ratio [1]: 3
- CC50 at 48 h [2]: 19.3 µM
- CC50 at 48 h [3]: 19.3 µM
- IC50 (Influenza A virus): 11.1 µM
- IC50 (Human alphaherpesvirus 1): 6.4 µM
- selectivity ratio [4]: 1.7
- selectivity ratio [5]: 1.7

SMILES: Nc1nc2c(ncn2COCCO)c(=O)[nH]1 [ACYCLOVIR]
- selectivity ratio [1]: > 244
- CC50 at 48 h [3]: > 100 µM
- IC50 (Human alphaherpesvirus 1): 0.41 µM

SMILES: CCOC(=O)C1=C[C@@H](OC(CC)CC)[C@H](NC(C)=O)[C@@H](N)C1 [OSELTAMIVIR]
- IC50 (Influenza A virus): 1.7 µM
- selectivity ratio [5]: 741

SMILES: Cc1cc(CCCOc2c(C)cc(-c3noc(C(F)(F)F)n3)cc2C)on1 [PLECONARIL]
- IC50 (Coxsackievirus B3): 0.001 µM
- CC50 at 48 h [3]: 15.4 µM
- selectivity ratio [4]: 15400

SMILES: NC(=O)c1ncn([C@@H]2O[C@H](CO)[C@@H](O)[C@H]2O)n1 [RIBAVIRIN]
- IC50 (Coxsackievirus B3): 292 µM
- CC50 at 48 h [2]: 1160 µM
- IC50 (Influenza A virus): 1.3 µM
- selectivity ratio [4]: 6.8
- selectivity ratio [5]: 895

From ChEMBL document CHEMBL3994572, “Antiviral Triterpenes from the Twigs and Leaves of Lyonia ovalifolia” (J Nat Prod, 2016)
